Results published in ChEMBL document CHEMBL1140381, “Design and studies of novel 5-substituted alkynylpyrimidine nucleosides as potent inhibitors of mycobacteria” (2005).
Converted amounts (≈) assume the structure as drawn.

Key:
Type in all cases: functional
[1] = system: Mycobacterium tuberculosis variant bovis; experiment: Inhibition of growth of Mycobacterium bovis was determined using microplate alamar blue assay at 50 ug/mL concentration with compound dissolved in DMSO
Method in brief: (§1)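 MABA in 7H9GC medium; M. bovis BCG or M. avium ATCC 25291 frozen inocula at 2.5 × 10⁵ CFU/mL final, 100× DMSO stocks diluted into medium. Incubated 6 days, then alamar blue plus 20% Tween-80 added once bacteria-only wells turned pink, read 24 h later by fluorescence. % inhibition = […]. Triplicate wells, three experiments, mean reported.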

[2] = system: Mycobacterium tuberculosis variant bovis; experiment: Inhibition of growth of Mycobacterium bovis was determined using microplate alamar blue assay at 100 ug/mL concentration with compound dissolved in DMSO; method in brief: as §1
[3] = system: Mycobacterium tuberculosis variant bovis; experiment: Minimum inhibitory concentration against Mycobacterium bovis
Method in brief: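 Alamar blue microplate assay in 7H9GC. BCG or M. avium ATCC 25291 at 2.5 × 10⁵ CFU/mL final, exposed to compound at 100, 50, 10 and 1 µg/mL in triplicate. Reagent added after 6+ days once growth controls turned pink, read after 24 h visually and by fluorescence. MIC₉₀ taken as the lowest concentration giving ~90% growth inhibition.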

[4] = system: Mycobacterium tuberculosis variant bovis; experiment: Inhibition of growth of Mycobacterium bovis was determined using microplate alamar blue assay at 10 ug/mL concentration with compound dissolved in DMSO; method in brief: as §1
[5] = system: Mycobacterium tuberculosis variant bovis; experiment: Inhibition of growth of Mycobacterium bovis was determined using microplate alamar blue assay at 1 ug/mL concentration with compound dissolved in DMSO; method in brief: as §1
[6] = system: Mycobacterium tuberculosis variant bovis; experiment: Inhibition of growth of Mycobacterium bovis was determined using microplate alamar blue assay at 0.5-1 ug/mL concentration with compound dissolved in DMSO

Structure (SMILES)	inhibition at 50 µg/mL [1] [%]	inhibition at 100 µg/mL [2] [%]	MIC90 [3] [µg/mL]	inhibition at 10 µg/mL [4] [%]	inhibition at 1 µg/mL [5] [%]	Inhibition [6] [%]
CCCCCCCCC#Cc1cn([C@H]2C[C@H](O)[C@@H](CO)O2)c(=O)[nH]c1=O	50	90	100 (≈ 274 µM)	0	–	–
CCCCCCCCCCC#Cc1cn([C@H]2C[C@H](O)[C@@H](CO)O2)c(=O)[nH]c1=O	90	90	50 (≈ 127 µM)	70	25	–
CCCCCCCCCCCCC#Cc1cn([C@H]2C[C@H](O)[C@@H](CO)O2)c(=O)[nH]c1=O	90	90	10 (≈ 23.8 µM)	90	33	–
CCCCCCCCC#Cc1cn([C@H]2C[C@H](O)[C@@H](CO)O2)c(=O)nc1N	90	90	50 (≈ 138 µM)	10	–	–
CCCCCCCCCCC#Cc1cn([C@H]2C[C@H](O)[C@@H](CO)O2)c(=O)nc1N	90	90	10 (≈ 25.5 µM)	90	25	–
CCCCCC#Cc1cn([C@H]2C[C@H](O)[C@@H](CO)O2)c(=O)[nH]c1=O	60	60	–	–	–	–
CO[C@H]1/C=C/O[C@@]2(C)Oc3c(C)c(O)c4c(O)c(c(/C=N/N5CCN(C)CC5)c(O)c4c3C2=O)NC(=O)/C(C)=C\C=C\[C@H](C)[C@H](O)[C@@H](C)[C@@H](O)[C@@H](C)[C@H](OC(C)=O)[C@@H]1C [RIFAMPIN]	–	–	1 (≈ 1.22 µM)	–	–	100
